Measured values collected from several papers.
Target: Calcium/calmodulin-dependent protein kinase type 1 (CAMK1, Homo sapiens, UniProt Q14012)

| Compound | assay | conditions | quantity | value |
| --- | --- | --- | --- | --- |
| COc1ncccc1-c1cnn2ccc(N3CCN(C(=O)OC(C)C)CC3)nc12 | binding, competition with immobilised ligand | 1 µM | remaining binding | 100% |
| C#Cc1n[nH]c2c(-c3cn([C@@H](C)c4ccccc4)c(=O)[nH]c3=O)cc(F)cc12 | enzyme activity, inhibitor | 0.1 µM | inhibition | 14.4% |
| CC(C)(C)c1cc(C=C(C#N)C#N)cc(Br)c1O | enzyme activity, inhibitor | 0.5 µM | remaining activity | 97.5% |
| Cc1nn(C)cc1-c1nc2c(N3CCN(Cc4ccc(Cl)cc4)CC3)c(Cl)cnc2[nH]1 | binding, competition with immobilised ligand | 1 µM | remaining binding | 100% |
| C#Cc1n[nH]c2c(-c3cn(C(C)c4ccccn4)c(=O)[nH]c3=O)cc(F)cc12 (stereo not shown) | enzyme activity, inhibitor | 1 µM | inhibition | -18.7% |
| N#CC1(c2ccccn2)CCN(Cc2cc(C(=O)O)c(=O)n3ccccc23)CC1 | cell-free assay, competition with immobilised ligand | 1 µM | remaining binding | 76% |
| Cn1cc(-c2cc(F)cc(N3CCn4c(cc5c4CCCC5)C3=O)c2CO)cc(Nc2ccc(N3CCN(C4COC4)CC3)cn2)c1=O | enzyme activity, inhibitor | 0.1 µM | inhibition | 0% |
| O=c1[nH]c2ccccc2n1C1CCN(Cc2ccc(-c3[nH]c4cc5ncnc5cc4nc3-c3ccccc3)cc2)CC1 | cell-free assay | 0.5 µM | remaining signal | 95.1% |
| COc1cc(Nc2ncc(F)c(Nc3ccc4c(n3)NC(=O)C(C)(C)O4)n2)cc(OC)c1OC | binding, competition with immobilised ligand | 10 µM | inhibition | 97% |
| Cn1cncc1[C@@](O)(COc1ccc(C#N)cc1-c1ccc(OC(F)(F)F)cc1)c1ccc(C#N)cc1 | cell-free assay, competition with immobilised ligand | 1 µM | remaining binding | 100% |
